PubChem BioAssay
The source made the active and inactive calls.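 Rule for the calls, unless noted: active = Her2 level under about 52% in both replicate screens, with viability over 70% of control (limit read from the data); inconclusive = Her2 under the limit in one screen only, or viability under 70%; inactive = Her2 level above the set limit.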

Experiments:
[1] = Her2 expression decrease, cell viability multiplex – SKBR3 breast tumor cells, AlphaScreen, ATP viability, primary screen (AID 461); conditions: SKBR3 Her2 protein level, 18-24 h, measured here: SKBR3 viability, ATP luminescence, at 10 µM;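 for Her2 level: lower value means less Her2 protein in the cells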;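 for viability: percent of carrier control wells set as 100% viability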
[2] = molecular target: Receptor tyrosine-protein kinase erbB-2 (Homo sapiens) (UniProt P04626); assay: as above; conditions: 18-24 h, at 10 µM, stronger effect = lower value
Receptor tyrosine-protein kinase erbB-2 (Homo sapiens), sequence (P04626 whole entry, looked up): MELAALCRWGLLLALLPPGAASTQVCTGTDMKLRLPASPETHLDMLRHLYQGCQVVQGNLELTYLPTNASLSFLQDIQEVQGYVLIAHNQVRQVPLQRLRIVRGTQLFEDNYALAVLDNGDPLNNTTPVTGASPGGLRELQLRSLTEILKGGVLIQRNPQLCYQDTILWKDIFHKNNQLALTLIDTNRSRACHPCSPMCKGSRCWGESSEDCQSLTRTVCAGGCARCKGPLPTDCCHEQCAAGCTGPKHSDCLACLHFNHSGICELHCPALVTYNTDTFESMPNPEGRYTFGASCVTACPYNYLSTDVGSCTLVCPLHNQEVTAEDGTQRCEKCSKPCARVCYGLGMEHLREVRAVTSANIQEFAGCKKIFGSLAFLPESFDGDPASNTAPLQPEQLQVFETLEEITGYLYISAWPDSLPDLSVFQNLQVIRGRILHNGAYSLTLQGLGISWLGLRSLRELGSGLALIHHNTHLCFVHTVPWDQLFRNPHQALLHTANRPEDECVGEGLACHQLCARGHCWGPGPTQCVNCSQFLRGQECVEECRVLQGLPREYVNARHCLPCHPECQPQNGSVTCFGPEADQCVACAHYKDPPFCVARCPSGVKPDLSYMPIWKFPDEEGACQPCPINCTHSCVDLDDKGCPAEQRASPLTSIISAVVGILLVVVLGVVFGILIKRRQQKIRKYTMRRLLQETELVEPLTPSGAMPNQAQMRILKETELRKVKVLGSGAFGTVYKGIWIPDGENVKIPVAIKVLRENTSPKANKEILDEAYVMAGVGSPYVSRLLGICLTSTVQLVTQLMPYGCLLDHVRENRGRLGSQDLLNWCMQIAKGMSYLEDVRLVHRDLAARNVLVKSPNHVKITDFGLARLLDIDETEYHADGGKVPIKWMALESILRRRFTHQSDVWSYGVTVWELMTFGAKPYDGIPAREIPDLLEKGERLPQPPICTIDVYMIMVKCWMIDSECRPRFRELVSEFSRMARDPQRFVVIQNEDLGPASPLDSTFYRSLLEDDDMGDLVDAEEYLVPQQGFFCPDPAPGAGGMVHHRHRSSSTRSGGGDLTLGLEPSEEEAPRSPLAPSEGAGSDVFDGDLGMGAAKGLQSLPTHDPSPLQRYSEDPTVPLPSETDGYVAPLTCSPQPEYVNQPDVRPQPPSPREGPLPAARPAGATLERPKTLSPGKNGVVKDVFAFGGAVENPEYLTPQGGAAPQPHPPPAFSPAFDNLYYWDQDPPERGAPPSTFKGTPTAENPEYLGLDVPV

[3] = reduced viability of SK-BR-3 breast cancer cells – cell-based, 24 h, human, pilot screen (AID 572;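 active = viability at or below 10% of carrier control in both of two separate runs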;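 note: compound exposure lasted between 18 and 24 h rather than exactly 24 h; 100% = carrier-treated control wells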); conditions: SK-BR-3 viability, CellTiter-Glo luminescence, at 10 µM, stronger effect = lower value
[4] = HUVEC growth inhibition – cell-based, human, primary screen (AID 575;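 active = viability at or below 30% in both replicate assays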;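 note: 100% = median of untreated cell wells with 0.1% DMSO on each plate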); conditions: HUVEC proliferation, CellTiter-Glo luminescence, 72 h; at 10 µM; stronger effect = lower value
Method in brief: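 Timing: 72 h treatment at 37 °C; material: HUVEC primary cells; technique: CellTiter-Glo luminescence measuring cellular ATP; controls: vehicle and MePR control wells; measure: percent of median DMSO-control luminescence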

[5] = H69AR cell proliferation blockers – human, duplicate replicates, primary screen (AID 580;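 active = viability at or under a set limit in both replicates, limit being median viability minus 3 SD, cut at about 48% in these data, passing the limit was not always enough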;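 note: 100% = mean luminescence of untreated wells and 0% = no signal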); conditions: H69AR lung tumor cells viability, ATP luminescence, 72 h; at 10 µM; stronger effect = lower value
[6] = MRP1 drug-resistance reversers in H69AR cells – cell-based, doxorubicin co-treatment, pilot screen (AID 601;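 active = viability loss from added drug above about 55%, and viability with drug at most 40%, in both replicates, limit read from the data, passing the limit was not always enough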); conditions: CellTiter-Glo, 72 h, at 10 µM; for differential viability (reversal): stronger effect = higher value
[7] = yeast transport mutant growth inhibition pilot in 384-well plates, post-Golgi transport modulator project (AID 636; in the data active = inhibition above about 31%); conditions: absorbance 615 nm, about 18 h, stronger effect = higher value
[8] = growth suppression of yeast trafficking mutant, preliminary HTS, modulators of trafficking downstream of Golgi apparatus project, 1536-format plate, OD 615 nm (AID 637; in the data active = inhibition above about 30%); conditions: yeast transport mutant growth, absorbance 615 nm, 18 h; stronger effect = higher value
[9] = H69AR cells + 2 uM doxorubicin, measured here: viability with 2 uM doxorubicin, stronger effect = lower value
[10] = H69AR cells, compound alone cytotoxicity

| SMILES | viability [1] [%] | Her2 level [2] | viability [3] | viability [4] | viability [5] | differential viability (reversal) ([6]; H69AR cells + 2 uM doxorubicin) | viability [6, 9] [%] | viability [6, 10] [%] | inhibition [7] | inhibition [8] |
| --- | --- | --- | --- | --- | --- | --- | --- | --- | --- | --- |
| Cc1cc(-c2ccccc2)c2nncn2n1 | 106 | 96% (inactive) | 106% (inactive) | 116% (inactive) | 89.9% (inactive) | 5.82% (inactive) | 84.1 | 89.9 | -8.27% (inactive) | 2.42% (inactive) |
| Cc1c(C(=O)N2CCOCC2)oc2ccc(S(=O)(=O)N3CCCC3)cc12 | 95 | 109% (inactive) | 95% (inactive) | 94.3% (inactive) | 87.8% (inactive) | -6.14% (inactive) | 94 | 87.8 | -6.35% (inactive) | -4.59% (inactive) |
| COCCNC(=O)C(c1ccc(C)o1)N(Cc1ccc(OC)cc1)C(=O)Cn1nnc2ccccc21 (stereo not given) | 102 | 98% (inactive) | 102% (inactive) | 102% (inactive) | 97.8% (inactive) | -6.28% (inactive) | 104 | 97.8 | -0.53% (inactive) | -0.82% (inactive) |
| O=S(=O)(Cc1ccccc1)N1CCCCCC1 | 93 | 83.5% (inactive) | 93% (inactive) | 96.1% (inactive) | 101% (inactive) | 2.14% (inactive) | 98.8 | 101 | -5.81% (inactive) | 2.3% (inactive) |
| O=S(=O)(Nc1ncccn1)c1ccc(Nc2ncnc3ccccc23)cc1 | 97.5 | 93% (inactive) | 97.5% (inactive) | 81.2% (inactive) | 95.7% (inactive) | 1.15% (inactive) | 94.5 | 95.7 | -7.57% (inactive) | 3.11% (inactive) |
| O=C(OCc1nnc(-c2ccccc2)o1)c1ccc(S(=O)(=O)NCc2ccco2)cc1 | 99.5 | 98% (inactive) | 99.5% (inactive) | 99.6% (inactive) | 53.6% (inactive) | -6.69% (inactive) | 60.3 | 53.6 | -4.87% (inactive) | -6.36% (inactive) |
| CCN(CC)S(=O)(=O)c1ccc2oc(SCc3ccc(F)cc3)nc2c1 | 93.5 | 82.5% (inactive) | 93.5% (inactive) | 68.5% (inactive) | 80.1% (inactive) | -14.8% (inactive) | 95 | 80.1 | 0.54% (inactive) | -0.95% (inactive) |
| CNC(=O)CN(c1cc(C)ccc1OC)S(=O)(=O)c1ccc(C)cc1 | 93 | 113% (inactive) | 93% (inactive) | 108% (inactive) | 103% (inactive) | 2.79% (inactive) | 100 | 103 | -2.93% (inactive) | -7.58% (inactive) |
| CCN1C(=O)CC(C(=O)Nc2ccc(F)cc2)SC1=Nc1ccc2c(c1)OCO2 (stereo not given) | 136 | 97% (inactive) | 136% (inactive) | 79.7% (inactive) | 86.4% (inactive) | 6.02% (inactive) | 80.4 | 86.4 | -2.53% (inactive) | -1.61% (inactive) |
| CCOC(=O)CN1C(=O)C2(OCCCO2)c2ccccc21 | 99 | 109% (inactive) | 99% (inactive) | 99.7% (inactive) | 101% (inactive) | 11.1% (inactive) | 89.7 | 101 | -7.66% (inactive) | -11% (inactive) |
| CCOC(=O)N1CCN(c2c(NCC3CCN(Cc4cccc(C)c4)CC3)c(=O)c2=O)CC1 | 102 | 89.5% (inactive) | 102% (inactive) | 81.7% (inactive) | 107% (inactive) | 15% (inactive) | 92.2 | 107 | -2% (inactive) | 2.95% (inactive) |
| CCOc1ccc2[nH]c(=O)c(C(c3nnnn3CC3CCCO3)N3CCc4ccccc4C3)cc2c1 (stereo not given) | 97 | 82.5% (inactive) | 97% (inactive) | 81.1% (inactive) | 85.8% (inactive) | 36.5% (inactive) | 49.2 | 85.8 | -4.93% (inactive) | 2.62% (inactive) |
| CCOC(=O)N1CCC2(CC1)CC(=O)c1c(ccc3oc(C(=O)O)c(C)c13)O2 | 118 | 96% (inactive) | 118% (inactive) | 111% (inactive) | 92.3% (inactive) | 3.56% (inactive) | 88.7 | 92.3 | -0.79% (inactive) | -4.55% (inactive) |
| Cn1c(=O)c2c(nc(Oc3ccc4c(c3)OCO4)n2Cc2ccc(F)cc2)n(C)c1=O | 79.5 | 74.5% (inactive) | 79.5% (inactive) | 72.1% (inactive) | 74.7% (inactive) | -8.34% (inactive) | 83 | 74.7 | -2.84% (inactive) | 3.49% (inactive) |
